Experimental data taken from ChEMBL document CHEMBL4261493, “Development of novel β-carboline-based hydroxamate derivatives as HDAC inhibitors with DNA damage and apoptosis inducing abilities” (Medchemcomm, 2017).
Calls of active or inactive are those of the source. The rule behind the calls is not given here.

Columns and labels:
LoVo = assay: Antiproliferative activity against human LoVo cells after 48 hrs by MTT assay; format: functional, cell-based
Histone deacetylase = assay: Inhibition of HDAC in human HeLa nuclear extract using Boc-Lys(acetyl)-AMC as substrate measured after 60 mins by fluorescence assay; format: protein assay
SMMC-7721 = assay: Antiproliferative activity against human SMMC7721 cells after 48 hrs by MTT assay; format: functional, cell-based; conditions: SMMC-7721, 48 h
HCT-116 = assay: Antiproliferative activity against human HCT116 cells after 48 hrs by MTT assay; format: functional, cell-based; conditions: HCT-116, 48 h
HepG2 [1] = assay: Antiproliferative activity against human HepG2 cells after 48 hrs by MTT assay; format: functional, cell-based; conditions: HepG2, 48 h
HepG2 [2] = assay: Induction of apoptosis in human HepG2 cells at 5 uM after 48 hrs by Annexin-V FITC/propidium iodide staining based flow cytometry relative to control; format: functional
Summary of the method: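 HepG2 cells treated for 48 h with vehicle, compound at 1.0, 2.0 or 4.0 μM, or SAHA at 5.0 μM. Cells stained with FITC-annexin V/PI and analysed by flow cytometry. Percentage of apoptotic cells reported as mean ± SD of three independent experiments; significance tested versus control.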

HepG2 [3] = assay: Induction of apoptosis in human HepG2 cells assessed as increase in cleaved caspase3 expression at 5 uM after 48 hrs by Western blot analysis; format: functional, cell-based
Summary of the method: (§1)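 Sub-confluent HepG2 cells incubated with or without compound (1.0–4.0 μM) or SAHA (5.0 μM) for 48 h. Lysates immunoblotted for Bax, Bcl-2, cleaved caspase-3 and PARP, with β-actin as internal control. Densitometric scanning gave levels relative to β-actin, as mean ± SD of three separate experiments.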

[4] = Half life in rat liver microsomes at 5 uM in presence of NADPH by LC-MS analysis
HepG2 [5] = assay: Induction of apoptosis in human HepG2 cells assessed as increase in cleaved PARP expression at 5 uM after 48 hrs by Western blot analysis; format: functional, cell-based; summary of the method: as §1
Calf thymus DNA [6] = assay: Binding affinity to calf thymus DNA assessed as decrease in maximum absorption wavelength by UV-Vis spectroscopic titration method; format: nucleic-acid assay; conditions: Bos taurus
Calf thymus DNA [7] = assay: Binding affinity to calf thymus DNA assessed as maximum absorption wavelength by UV-Vis spectroscopic titration method; format: nucleic-acid assay; conditions: Bos taurus

Structure (SMILES)	IC50 (LoVo)	IC50 (Histone deacetylase)	IC50 (SMMC-7721)	IC50 (HCT-116)	IC50 (HepG2 [1])	Activity (HepG2 [2])	Activity (HepG2 [3])	half-life at 5 µM [4]	Activity (HepG2 [5])	Activity (Calf thymus DNA [6])	Activity (Calf thymus DNA [7])
CCCN(Cc1ccc(C(=O)NO)cc1)C(=O)c1cc2c([nH]c3ccccc32)c(-c2cccc(OC)c2)n1	5.31 µM	0.23 µM	4.12 µM	2.96 µM	3.64 µM	–	–	–	–	–	–
O=C(CCCCCCC(=O)Nc1ccccc1)NO [VORINOSTAT]	–	–	–	–	–	34.5%	Active	44 min	Active	inactive	–
CCCCN(Cc1ccc(C(=O)NO)cc1)C(=O)c1cc2c([nH]c3ccccc32)c(-c2ccc(OC)cc2)n1	4.76 µM	0.34 µM	5.25 µM	3.02 µM	3.37 µM	–	–	–	–	–	–
CCCCN(Cc1ccc(C(=O)NO)cc1)C(=O)c1cc2c([nH]c3ccccc32)c(C)n1	> 12.5 µM	0.93 µM	> 12.5 µM	> 12.5 µM	11.7 µM	–	–	–	–	–	–
COc1ccc(-c2nc(C(=O)N(C)Cc3ccc(C(=O)NO)cc3)cc3c2[nH]c2ccccc23)cc1	> 12.5 µM	0.96 µM	> 12.5 µM	9.76 µM	10.5 µM	–	–	–	–	–	–
CN(Cc1ccc(C(=O)NO)cc1)C(=O)c1cc2c(cn1)[nH]c1ccccc12	–	5.63 µM	> 12.5 µM	> 12.5 µM	> 12.5 µM	–	–	–	–	–	–
CCCN(Cc1ccc(C(=O)NO)cc1)C(=O)c1cc2c(cn1)[nH]c1ccccc12	–	2.82 µM	> 12.5 µM	> 12.5 µM	> 12.5 µM	–	–	–	–	–	–
CCCCN(Cc1ccc(C(=O)NO)cc1)C(=O)c1cc2c(cn1)[nH]c1ccccc12	–	2.69 µM	> 12.5 µM	> 12.5 µM	> 12.5 µM	–	–	–	–	–	–
COc1ccc2c(c1)[nH]c1c(C)nccc12 [HARMINE]	–	> 10 µM	–	–	–	–	–	–	–	–	320 nm
CCN(Cc1ccc(C(=O)NO)cc1)C(=O)c1cc2c(cn1)[nH]c1ccccc12	–	4.78 µM	> 12.5 µM	> 12.5 µM	> 12.5 µM	–	–	–	–	–	–

More lines, main results first:

IC50 (LoVo)	IC50 (Histone deacetylase)	IC50 (SMMC-7721)	IC50 (HCT-116)	IC50 (HepG2 [1])	Structure (SMILES)	Activity (HepG2 [2])	Activity (HepG2 [3])	half-life at 5 µM [4]	Activity (HepG2 [5])	Activity (Calf thymus DNA [6])	Activity (Calf thymus DNA [7])
> 12.5 µM	3.06 µM	> 12.5 µM	> 12.5 µM	> 12.5 µM	Cc1nc(C(=O)N(C)Cc2ccc(C(=O)NO)cc2)cc2c1[nH]c1ccccc12	–	–	–	–	–	–
> 12.5 µM	1.75 µM	> 12.5 µM	> 12.5 µM	> 12.5 µM	CCN(Cc1ccc(C(=O)NO)cc1)C(=O)c1cc2c([nH]c3ccccc32)c(C)n1	–	–	–	–	–	–
> 12.5 µM	0.85 µM	11.6 µM	10.5 µM	9.83 µM	CCCN(Cc1ccc(C(=O)NO)cc1)C(=O)c1cc2c([nH]c3ccccc32)c(C)n1	–	–	–	–	–	–
9.24 µM	0.83 µM	10.3 µM	6.07 µM	8.34 µM	CCN(Cc1ccc(C(=O)NO)cc1)C(=O)c1cc2c([nH]c3ccccc32)c(-c2ccc(OC)cc2)n1	–	–	–	–	–	–
7.63 µM	0.37 µM	5.75 µM	4.32 µM	5.16 µM	CCCCN(Cc1ccc(C(=O)NO)cc1)C(=O)c1cc2c([nH]c3ccccc32)c(-c2cccc(OC)c2)n1	–	–	–	–	–	–
